In test [1] the test system is Staphylococcus epidermidis. As to the kind of experiment: Antimicrobial activity against Staphylococcus epidermidis 1457 on medical grade silicone disk assessed as inhibition of bacterial biofilm after 18 hrs by broth microdilution method. The test is classed as functional.
Test [2] has as its system Staphylococcus epidermidis. As to the kind of experiment: Antimicrobial activity against coagulase-negative Staphylococcus epidermidis isolate WTBF-41 assessed as inhibition of bacterial biofilm after 18 hrs by broth microdilution method. The class given is functional. In outline: (§1)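 Biofilm MBIC on tissue culture-treated polystyrene 96-well plates. Twofold dilutions, 0.2 to 100 μM final, with 2% DMSO final. Inoculum was an overnight culture diluted 1:100 (~5 × 10^6 cells/well) in 0.5× TSB plus 1% glucose, grown 18 h at 37°C. Wells washed, heat-fixed 60°C 60 min, stained with 0.06% crystal violet, OD600 read. MBIC is the lowest concentration giving ≥80% inhibition versus untreated; geometric mean of ≥3 experiments.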
On the technique in general: Dilution methods test growth across graded concentrations, often in twofold steps.

The subject of test [3] is Staphylococcus aureus. Description: Antimicrobial activity against Staphylococcus aureus ATCC 35556 assessed as inhibition of bacterial biofilm formation after 18 hrs by broth microdilution method in presence of 2 ug/ml fibrinogen. The test is classed as functional. In outline:
(§2)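 Polystyrene 96-well wells precoated with 100 μl fibronectin or fibrinogen (0–20 μg protein/ml) for 24 h at 4°C. Wells then washed with sterile water. The standard MBIC biofilm assay followed: 0.5× TSB with 1% glucose, 2% DMSO, 18 h at 37°C, crystal violet read at OD600.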

For test [4], the system named is Staphylococcus aureus. Description: Antimicrobial activity against hospital acquired methicillin-resistant Staphylococcus aureus isolate 47263 assessed as inhibition of bacterial biofilm after 18 hrs by broth microdilution method. The test is classed as functional. In outline: as §1
The subject of test [5] is Staphylococcus aureus. Description: Antimicrobial activity against community acquired methicillin-resistant Staphylococcus aureus isolate 38230 assessed as inhibition of bacterial biofilm after 18 hrs by broth microdilution method. The test is classed as functional. In outline: as §1
Test [6] has as its system Enterococcus faecium. Description: Antimicrobial activity against vancomycin-resistant Enterococcus faecium isolate EF208 assessed as inhibition of bacterial biofilm after 18 hrs by broth microdilution method. The class given is functional. In outline: as §1
Test [7] has as its system Staphylococcus aureus. Description: Antimicrobial activity against hospital acquired methicillin-resistant Staphylococcus aureus isolate 58336 assessed as inhibition of bacterial biofilm after 18 hrs by broth microdilution method. The test is classed as functional. In outline:
as §1

Test [8] deals with Staphylococcus epidermidis. Description: Antimicrobial activity against coagulase-negative Staphylococcus epidermidis isolate WTBF-45 assessed as inhibition of bacterial biofilm after 18 hrs by broth microdilution method. The test is classed as functional. In outline:
as §1

In another test the test system is Escherichia coli. As to the kind of experiment: Antimicrobial activity against Escherichia coli ATCC 25922 assessed as inhibition of bacterial biofilm after 18 hrs by broth microdilution method. The test is classed as functional. In outline: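 Polystyrene plates with breathable lids in 1× TSB (0.25% glucose), 37°C for 18 h. Biofilms form at the air-liquid interface. Stained with crystal violet, dye eluted with 30% acetic acid, OD read. Compound 2-fold series, final 0.2–100 μM in 2% DMSO. MBIC taken at ≥80% inhibition versus untreated. Geometric mean of ≥3 experiments.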

The subject of test [9] is Staphylococcus aureus. Description: Antimicrobial activity against Staphylococcus aureus ATCC 35556 assessed as inhibition of primary adhesion of bacterial biofilm to PVC surface under static condition at MBIC after 30 mins by fluorescence emission using BaclLight Live Dead stain. The test is classed as functional, organism-based. In outline: (§3)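 Mid-log S. aureus ATCC 35556 (OD600 0.5) grown in TSB at 37°C, washed, resuspended in PBS. Compound added (0× to 8× MBIC, 2% DMSO). Suspension placed on tissue culture-treated polystyrene or PVC 96-well plates (eight wells per level) or silicone disks in 24-well plates (three wells). Incubated 30 min at 37°C, then washed. BacLight Live/Dead fluorescence read (ex 485, em 530 nm). Result given as fraction adherent versus untreated.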

The test system of test [10] is Staphylococcus aureus. As to the kind of experiment: Antimicrobial activity against Staphylococcus aureus ATCC 35556 assessed as inhibition of bacterial biofilm formation after 18 hrs by broth microdilution method in presence of 5 ug/ml fibrinogen. The test is classed as functional. In outline:
as §2

The test system of test [11] is Staphylococcus aureus. As to the kind of experiment: Antimicrobial activity against community acquired methicillin-resistant Staphylococcus aureus isolate 22733 assessed as inhibition of bacterial biofilm after 18 hrs by broth microdilution method. The test is classed as functional. In outline:
as §1

For test [12], the system named is Staphylococcus aureus. Description: Antimicrobial activity against community acquired methicillin-resistant Staphylococcus aureus isolate 49404 assessed as inhibition of bacterial biofilm after 18 hrs by broth microdilution method. The class given is functional. In outline: as §1
Test [13] has as its system Staphylococcus aureus. As to the kind of experiment: Antimicrobial activity against Staphylococcus aureus ATCC 35556 assessed as inhibition of primary adhesion of bacterial biofilm to polystyrene surface under static condition at MBIC after 30 mins by fluorescence emission using BaclLight Live Dead stain. The class given is functional, organism-based. In outline:
as §3

The subject of test [14] is Staphylococcus aureus. Description: Antimicrobial activity against community acquired community-acquired Staphylococcus aureus MW2 assessed as inhibition of bacterial biofilm after 18 hrs by broth microdilution method. The test is classed as functional. In outline:
as §1

A further test relates to Enterococcus faecalis. As to the kind of experiment: Antimicrobial activity against Enterococcus faecalis ATCC 51575 on medical grade silicone disk assessed as inhibition of bacterial biofilm after 18 hrs by broth microdilution method. The class given is functional.
Test [15] concerns Staphylococcus aureus. Description: Antimicrobial activity against community acquired methicillin-resistant Staphylococcus aureus isolate 44081 assessed as inhibition of bacterial biofilm after 18 hrs by broth microdilution method. The class given is functional. In outline: as §1
Test [16] concerns Enterococcus faecium. As to the kind of experiment: Antimicrobial activity against vancomycin-resistant Enterococcus faecium isolate EF1509 assessed as inhibition of bacterial biofilm after 18 hrs by broth microdilution method. The class given is functional. In outline:
as §1

The test system of test [17] is Staphylococcus epidermidis. Description: Antimicrobial activity against coagulase-negative Staphylococcus epidermidis isolate WTBF-40 assessed as inhibition of bacterial biofilm after 18 hrs by broth microdilution method. The test is classed as functional. In outline:
(§4)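 Static biofilm in tissue culture-treated polystyrene 96-well plates in 0.5× TSB with 1% glucose. Overnight culture diluted 1:100 gives about 5 × 10^6 cells/well. Compound 2-fold series, final 0.2–100 μM, 2% DMSO. Incubated 18 h at 37°C. Washed, heat-fixed 60°C for 60 min, stained with 0.06% crystal violet, read at OD600. MBIC is the lowest concentration giving ≥80% inhibition versus untreated. Geometric mean of ≥3 independent experiments.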

The subject of test [18] is Staphylococcus aureus. As to the kind of experiment: Antimicrobial activity against community acquired methicillin-resistant Staphylococcus aureus isolate 23542 assessed as inhibition of bacterial biofilm after 18 hrs by broth microdilution method. The test is classed as functional. In outline:
as §1

Test [19] concerns Staphylococcus aureus. As to the kind of experiment: Antimicrobial activity against Staphylococcus aureus ATCC 35556 assessed as inhibition of bacterial biofilm formation after 18 hrs by broth microdilution method in presence of 10 ug/ml fibrinogen. The test is classed as functional. In outline: as §2
Test [20] deals with Staphylococcus aureus. Description: Antimicrobial activity against Staphylococcus aureus ATCC 35556 assessed as inhibition of bacterial biofilm formation after 18 hrs by broth microdilution method in presence of 20 ug/ml fibrinogen. The test is classed as functional. In outline:
as §2

The subject of test [21] is Enterococcus faecium. Description: Antimicrobial activity against vancomycin-resistant Enterococcus faecium isolate 1401 assessed as inhibition of bacterial biofilm after 18 hrs by broth microdilution method. The test is classed as functional. In outline:
as §1

Test [22] concerns Staphylococcus aureus. Description: Antimicrobial activity against Staphylococcus aureus ATCC 35556 assessed as inhibition of bacterial biofilm after 18 hrs by broth microdilution method. The test is classed as functional. In outline:
as §4

Test [23] relates to Staphylococcus aureus. Description: Antimicrobial activity against community-acquired Staphylococcus aureus MW2 on medical grade silicone disk assessed as inhibition of bacterial biofilm after 18 hrs by broth microdilution method. The class given is functional.
Test [24] deals with Staphylococcus aureus. As to the kind of experiment: Antimicrobial activity against Staphylococcus aureus NCTC 8325 on medical grade silicone disk assessed as inhibition of bacterial biofilm after 18 hrs by broth microdilution method.

Calls of active or inactive are those of the source. No cut-off for these calls is given here.

On to `CCOc1cc(/C=C2\SC(=S)N(c3ccc(F)cc3)C2=O)ccc1O`, for which the values for the MBIC90 (in [1]; in the test with Staphylococcus aureus [23]; in the test with Staphylococcus aureus [24]) were 42 µM, 79.4 µM and 79.4 µM, respectively. Moreover, the MBIC in [2] came out at 14.9 µM; with Staphylococcus aureus [3], 3.125 µM; in the test on Staphylococcus aureus [4] it was 8.8 µM; in the test with Staphylococcus aureus [5], 50 µM; in the test with Enterococcus faecium [6], 31.5 µM; with Staphylococcus aureus [7] it was 10.5 µM. The MBIC in test [8] was 25 µM; with Escherichia coli, “>=100 uM”; in the test on Staphylococcus aureus [10], 3.125 µM; in the test with Staphylococcus aureus [11], 50 µM; in the test with Staphylococcus aureus [12] it was 63 µM; in the test with Staphylococcus aureus [14] it was 42 µM. Further, the MBIC in the test on Enterococcus faecalis is 29.7 µM; with Staphylococcus aureus [15] it was 79.4 µM; with Enterococcus faecium [16], “>=100 uM”; in [17], 50 µM; in the test on Staphylococcus aureus [18] it was 31.5 µM; in the test with Staphylococcus aureus [19] it was 3.125 µM. Further, the MBIC was 6.25 µM with Staphylococcus aureus [20], 100 µM in the test on Enterococcus faecium [21] and 2.6 µM with Staphylococcus aureus [22]. Also, the inhibition result with Staphylococcus aureus [9] and in the test with Staphylococcus aureus [13] was “Active” throughout.

Regarding `CCOc1cc(/C=C2\SC(=S)N(c3cccnc3)C2=O)ccc1O`, the MBIC90 was determined as 35.4 µM in test [1], 19.8 µM with Enterococcus faecalis, 25 µM in the test on Staphylococcus aureus [23] and 25 µM in the test with Staphylococcus aureus [24]. The MBIC was found to be 17.7 µM in [2]; 12.5 µM with Staphylococcus aureus [3]; 19.8 µM in the test on Staphylococcus aureus [5]; 15.7 µM in the test with Enterococcus faecium [6]; 14.9 µM with Staphylococcus aureus [7]; 17.7 µM in test [8]. Moreover, the MBIC entry is “>=100 uM” in the test with Escherichia coli; 12.5 µM in the test on Staphylococcus aureus [10]; 31.5 µM in the test with Staphylococcus aureus [12]; 21 µM in the test on Staphylococcus aureus [14]; 25 µM in the test with Staphylococcus aureus [15]; 21 µM in the test with Enterococcus faecium [16]. For the same compound, the MBIC in test [17] worked out at 35.4 µM; in the test with Staphylococcus aureus [18], 25 µM; in the test on Staphylococcus aureus [19], 12.5 µM; with Staphylococcus aureus [20] it was 12.5 µM; in the test with Enterococcus faecium [21], 19.8 µM; with Staphylococcus aureus [22], 10.5 µM. Moreover, the inhibition result in the test with Staphylococcus aureus [9] and in the test with Staphylococcus aureus [13] was “Active” each time.

`C=CCOc1cc(/C=C2\SC(=S)N(c3ccc(F)cc3)C2=O)ccc1O`: the MBIC90 is 59.5 µM in test [1], 100 µM in the test on Enterococcus faecalis, 100 µM with Staphylococcus aureus [23] and 100 µM with Staphylococcus aureus [24]. For the same compound, the MBIC came out at 17.7 µM in test [2]; 3.125 µM in the test with Staphylococcus aureus [3]; 8.8 µM in the test with Staphylococcus aureus [4]; 35.4 µM in the test on Staphylococcus aureus [5]; 35.4 µM in the test on Enterococcus faecium [6]; 25 µM in [8]. In addition, the MBIC entry in the test on Escherichia coli was “>=100 uM”; with Staphylococcus aureus [10], 3.125 µM; in the test on Staphylococcus aureus [11], 100 µM; with Staphylococcus aureus [12] it was 15.7 µM; in the test on Staphylococcus aureus [14], 25 µM; in the test with Staphylococcus aureus [15], 39.7 µM. Further, the MBIC with Enterococcus faecium [16] was found to be 59.5 µM; in [17] it was 50 µM; in the test on Staphylococcus aureus [19], 3.125 µM; with Staphylococcus aureus [20], 3.125 µM; in the test with Enterococcus faecium [21] it was 79.4 µM; with Staphylococcus aureus [22] it was 2.6 µM.

As for `CCOc1cc(/C=C2\SC(=S)N(c3cccc(F)c3)C2=O)ccc1O`, the MBIC90 in test [1] was 59.5 µM; in the test with Staphylococcus aureus [23], 70.7 µM; in the test with Staphylococcus aureus [24] it was 70.7 µM. For the same compound, the MBIC in test [2] was found to be 17.7 µM; in the test on Staphylococcus aureus [3], 6.25 µM; with Staphylococcus aureus [4], 8.8 µM; in the test with Enterococcus faecium [6], 50 µM; in the test with Staphylococcus aureus [7] it was 10.5 µM; in test [8], 50 µM. Moreover, the MBIC entry in the test on Escherichia coli is “>=100 uM”; in the test on Staphylococcus aureus [10], 6.25 µM; in the test with Staphylococcus aureus [11] it was 70.7 µM; in the test with Staphylococcus aureus [14], 31.5 µM; in the test on Enterococcus faecalis it was 63 µM; in the test on Enterococcus faecium [16] it was “>=100 uM”. The MBIC was 59.5 µM in [17]; 19.8 µM in the test on Staphylococcus aureus [18]; 6.25 µM in the test with Staphylococcus aureus [19]; 6.25 µM in the test with Staphylococcus aureus [20]; “>=100 uM” with Enterococcus faecium [21]; 4.4 µM in the test on Staphylococcus aureus [22].

The values above are taken from ChEMBL document CHEMBL1649230, “Aryl rhodanines specifically inhibit staphylococcal and enterococcal biofilm formation” (Antimicrob Agents Chemother, 2009).
